The values below come from ChEMBL document CHEMBL1145471, “Small molecule regulators of autophagy identified by an image-based high-throughput screen” (Proc Natl Acad Sci U S A, 2007).

Structures are written as SMILES. Calls of active or inactive are those of the source. The calls are words filed in the database; no cut-off is given here.

Assay [1] deals with H4. Briefly: Effect on FYVE-RFP+ vesicle intensity per cell in human H4 cells after 8 hrs relative to control. Set-up: concentration or dose not given beside the values. Type of assay: functional. The method in brief: (§1)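 H4 cells stably expressing FYVE-RFP (H4-FYVE), grown in DMEM with 10% FBS, penicillin/streptomycin and 2 mM L-glutamine at 37°C, 5% CO2, seeded in 96-well plates and exposed to compound. Fixed in 4% paraformaldehyde, nuclei stained with 3 μg/ml DAPI, FYVE-RFP+ vesicles quantified by high-throughput fluorescence microscopy against DMSO control. Triplicate wells, mean ± SD.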

Assay [2] deals with H4. In words: Induction of light chain 3-GFP level in human H4 cells at 2.1 uM after 24 hrs by high throughput fluorescence microscopy relative to control. In kind it is functional.
Assay [3] concerns H4. Briefly: Increase in long-lived protein degradation in human H4 cells after 24 hrs relative to control. Type of assay: functional. Also noted: concentration or dose not given beside the values.
The test system of assay [4] is H4. Briefly: Effect on FYVE-RFP+ vesicle intensity per cell in human H4 cells after 2 hrs relative to control. In kind it is functional. Set-up: concentration or dose not given beside the values. A digest of the protocol:
as §1

Assay [5] concerns H4. Briefly: Increase in long-lived protein degradation in human H4 cells after 4 hrs relative to control. In kind it is functional. Also noted: concentration or dose not given beside the values.
Assay [6] deals with H4. Briefly: Increase in light chain 3-GFP+ autophagosome vesicle area per cell in human H4 cells at 2.1 uM after 24 hrs by high throughput fluorescence microscopy relative to control. Type of assay: functional.
The subject of assay [7] is H4. In words: Increase in long-lived protein degradation in human H4 cells after 2 hrs relative to control. Type of assay: functional. Set-up: concentration or dose not given beside the values.
The test system of assay [8] is H4. In words: Increase in long-lived protein degradation in human H4 cells after 1 hr relative to control. Type of assay: functional. Also noted: concentration or dose not given beside the values.
Assay [9] relates to H4. In words: Effect on FYVE-RFP+ vesicle intensity per cell in human H4 cells after 4 hrs relative to control. Type of assay: functional. Also noted: concentration or dose not given beside the values. The method in brief:
as §1

In assay [10] the test system is H4. In words: Increase in light chain 3-GFP+ autophagosome vesicle number per cell in human H4 cells at 2.1 uM after 24 hrs by high throughput fluorescence microscopy relative to control. Type of assay: functional. The method in brief:
(§2)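 H4 cells stably expressing LC3-GFP were grown in DMEM with 10% FBS and 2 mM L-glutamine at 37°C, 5% CO2. They were exposed to each compound for 24 h, with DMSO as negative and rapamycin as positive control. Cells were then fixed in 4% paraformaldehyde and stained with 3 μg/ml DAPI. High-throughput fluorescence imaging scored LC3-GFP spot number, size and intensity, expressed relative to DMSO. Mean ± SD of triplicates; experiments repeated three times.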

Assay [11] has as its system H4. Briefly: Increase in light chain 3-GFP+ autophagosome vesicle intensity per cell in human H4 cells at 2.1 uM after 24 hrs by high throughput fluorescence microscopy relative to control. In kind it is functional.
Assay [12] has as its system H4. Briefly: Increase in FYVE-RFP+ vesicle intensity per cell in human H4 cells after 2 hrs relative to control. In kind it is functional. Also noted: concentration or dose not given beside the values. A digest of the protocol:
as §1

Assay [13] has as its system H4. Briefly: Increase in FYVE-RFP+ vesicle intensity per cell in human H4 cells after 4 hrs relative to control. In kind it is functional. Set-up: concentration or dose not given beside the values. The method in brief:
as §1

For assay [14], the system named is H4. Briefly: Increase in FYVE-RFP+ vesicle intensity per cell in human H4 cells after 8 hrs relative to control. Also noted: concentration or dose not given beside the values. In kind it is functional. The method in brief: as §1
In assay [15] the test system is H4. Briefly: Increase in light chain 3-GFP+ autophagosome vesicle number per cell in human H4 cells at 5.3 uM after 24 hrs by high throughput fluorescence microscopy relative to control. Type of assay: functional. The method in brief:
(§3)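 H4 cells stably expressing LC3-GFP, kept in DMEM/10% FBS at 37°C, 5% CO2, were seeded in 96-well plates and exposed to compound for 24 h. Cells were then fixed in 4% paraformaldehyde and stained with 3 μg/ml DAPI. Automated fluorescence microscopy scored the number, size and intensity of LC3-GFP spots. Values are percent of DMSO wells, in triplicate, mean ± SD. Rapamycin served as positive control.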

Assay [16] concerns H4. Briefly: Increase in light chain 3-GFP+ autophagosome vesicle intensity per cell in human H4 cells at 5.3 uM after 24 hrs by high throughput fluorescence microscopy relative to control. In kind it is functional. A digest of the protocol: (§4)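 H4 cells stably expressing LC3-GFP, seeded in 96-well plates and exposed to compound for 24 h; fixed in 4% paraformaldehyde, nuclei stained with 3 μg/ml DAPI. Automated fluorescence microscopy scored number, size and intensity of LC3-GFP spots; values expressed relative to DMSO-treated wells, rapamycin positive control. Triplicate wells, mean ± SD; experiments repeated three times.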

The subject of assay [17] is H4. In words: Increase in light chain 3-GFP+ autophagosome vesicle area per cell in human H4 cells at 5.3 uM after 24 hrs by high throughput fluorescence microscopy relative to control. In kind it is functional. A digest of the protocol: as §4
Assay [18] has as its system H4. Briefly: Reduction of poly(Q) level in human H4 cells expressing EGFP-Q79-HA after 24 hrs. Type of assay: functional, cell-based. The method in brief:
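H4 cells were transiently transfected with an EGFP-Q79-HA expression vector. The medium was replaced 6 h after transfection and compounds were added. Poly(Q) was detected with anti-HA antibody.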

The subject of assay [19] is H4. Briefly: Induction of light chain 3-GFP level in human H4 cells at 5.3 uM after 24 hrs by high throughput fluorescence microscopy relative to control. In kind it is functional. The method in brief:
as §3

In assay [20] the target is T1, Serine/threonine-protein kinase mTOR (Homo sapiens, UniProt P42345). In words: Effect on mTOR phosphorylation in human H4 cells at 5.3 uM after 4 hrs. In kind it is cell-based. The method in brief:
(§5)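 H4 cells exposed to compound for 4 h. Lysates analysed by Western blot with anti-phospho and anti-total mTOR antibodies, with actin as loading control. Rapamycin served as reference.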

In assay [21] the test system is H4. Briefly: Increase in ratio of light chain 3 subunit 2 to light chain 3 subunit 1 in human H4 cells at 5.3 uM after 4 hrs by Western blot. In kind it is functional, cell-based. The method in brief:
(§6)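 H4 cells were treated with each compound for 4 h, then lysed. Lysates were immunoblotted with anti-LC3 antibody, with actin as loading control. LC3II and LC3I bands were compared as an LC3II/LC3I ratio.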

The target of assay [22] is T1, Serine/threonine-protein kinase mTOR. In words: Effect on mTOR phosphorylation in human H4 cells at 8.3 uM after 4 hrs. In kind it is cell-based. The method in brief: as §5
Assay [23] deals with H4. Briefly: Increase in light chain 3-GFP+ autophagosome vesicle area per cell in human H4 cells at 8.3 uM after 24 hrs by high throughput fluorescence microscopy relative to control. In kind it is functional. The method in brief:
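H4 cells stably expressing LC3-GFP, seeded in 96-well plates and exposed to compound for 24 h; screening concentrations were 3–12 μM, with rapamycin 0.22 μM and bafilomycin A1 0.40 μM. Cells fixed in 4% paraformaldehyde and stained with 3 μg/ml DAPI. Number, size and intensity of LC3-GFP spots measured by high-throughput fluorescence microscopy and expressed as percent of DMSO-treated wells. Rapamycin was the positive control. Triplicate wells, mean ± SD; experiments repeated three times.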

Assay [24] deals with H4. In words: Increase in light chain 3-GFP+ autophagosome vesicle intensity per cell in human H4 cells at 8.3 uM after 24 hrs by high throughput fluorescence microscopy relative to control. In kind it is functional. A digest of the protocol:
as §2

The test system of assay [25] is H4. In words: Induction of light chain 3-GFP level in human H4 cells at 8.3 uM after 24 hrs by high throughput fluorescence microscopy relative to control. Type of assay: functional. A digest of the protocol: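 H4 cells stably expressing LC3-GFP, grown in DMEM with 10% FBS, penicillin/streptomycin and 2 mM L-glutamine at 37°C, 5% CO2. Cells were seeded in 96-well plates and exposed to library compounds at 3–12 μM for 24 h, then fixed in 4% paraformaldehyde and stained with 3 μg/ml DAPI. LC3-GFP spot number, size and intensity were measured by high-throughput fluorescence microscopy and expressed relative to DMSO. Triplicates, mean ± SD.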

Assay [26] has as its system H4. In words: Increase in ratio of light chain 3 subunit 2 to light chain 3 subunit 1 in human H4 cells at 8.3 uM after 4 hrs by Western blot. In kind it is functional, cell-based. A digest of the protocol: as §6
The test system of assay [27] is H4. In words: Increase in light chain 3-GFP+ autophagosome vesicle number per cell in human H4 cells at 8.3 uM after 24 hrs by high throughput fluorescence microscopy relative to control. In kind it is functional. A digest of the protocol:
as §2

For the compound `C/C=C/C[C@@H](C)[C@@H](O)[C@H]1C(=O)N[C@@H](CC)C(=O)N(C)CC(=O)N(C)[C@@H](CC(C)C)C(=O)N[C@@H](C(C)C)C(=O)N(C)[C@@H](CC(C)C)C(=O)N[C@@H](C)C(=O)N[C@H](C)C(=O)N(C)[C@@H](CC(C)C)C(=O)N(C)[C@@H](CC(C)C)C(=O)N(C)[C@@H](C(C)C)C(=O)N1C` [CYCLOSPORINE], the Activity is 55.82% in assay [1]; 159.64% in assay [2]; 104.28% in assay [3]; 73.62% in assay [4]; 101.74% in assay [5]; 181.14% in assay [6]. Also, the Activity in assay [7] came out at 117.39%; in [8] it was 114.15%; in [9] it was 71.69%; in assay [10], 155.88%; in [11], 178.79%.

As for `O=C1NCN(c2ccccc2)C12CCN(CCCC(c1ccc(F)cc1)c1ccc(F)cc1)CC2` [FLUSPIRILENE], the Activity in [12] worked out at 224.98%; in [3], 145.5%; in assay [13], 142.15%; in [14], 108.53%; in assay [15], 309.6%; in assay [16], 1593.16%. The Activity in assay [5] is 144.79%; in assay [17], 532.51%; in assay [18], “Dose-dependent effect”; in [7] it was 143.17%; in assay [19], 143.3%; in assay [8] it was 93.82%. Further, the result in [20] was inactive. For the same compound, in assay [21], the result was Active.

As for `CN1CCN(CCCN2c3ccccc3Sc3ccc(C(F)(F)F)cc32)CC1` [TRIFLUOPERAZINE], the Activity in [12] was 136.58%; in assay [3] it was 124.78%; in assay [13], 111.52%; in assay [14] it was 94.28%; in assay [5], 109%; in assay [18] it was “Dose-dependent effect”. For the same compound, the Activity in assay [23] is listed as 520.24%; in assay [24], 1010.35%; in assay [7], 105.6%; in assay [25] it was 105.72%; in assay [8] it was 76.62%; in assay [27], 364.24%. Also, in [22], the result was inactive. The result in assay [26] was Active.
